This passage reports GI50 and IC50 results from ChEMBL document CHEMBL1134575, “Synthesis, molecular modeling, and structure-activity relationship of benzophenone-based CAAX-peptidomimetic farnesyltransferase inhibitors” (J Med Chem, 2001).

The test system of one assay is HL-60. The experiment in a line: Antiproliferative activity against HL60 cell line. It counts as functional. Conditions: Homo sapiens. A digest of the protocol:
(§1)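 Suspended human leukaemic lines (K-562, HL-60, THP-1) grown in RPMI 1640 with penicillin/streptomycin and 10% FBS. About 10 000 cells per well in bicarbonate medium without HEPES. Test substances added in serial twofold dilutions (1:2 to 1:1024). Incubation 72 h, 37 °C, 5% CO2, humidified. Cells counted electronically, each count the mean of three. GI50 read where the concentration–response curve crosses 50% of control counts.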
Molecule `N[C@@H](CS)C(=O)Nc1ccc(NC(=O)Cc2ccc(Br)cc2)c(C(=O)c2ccccc2)c1` displayed a GI50 of 4200 nM. This counts as single-digit micromolar.

In a further assay the test system is THP-1. As to the kind of experiment: Antiproliferative activity against THP-1 cell line. It counts as functional. Conditions: Homo sapiens. A digest of the protocol:
as §1
As to `N[C@@H](CS)C(=O)Nc1ccc(NC(=O)Cc2ccc(Br)cc2)c(C(=O)c2ccccc2)c1`, growth was halved (GI50) at 14900 nM.

The next assay deals with K562. The experiment in a line: Antiproliferative activity against K562 cell line. Conditions: Homo sapiens. The format is functional. The gist of the method:
as §1
For `Cc1ccc(CC(=O)Nc2ccc(NC(=O)[C@@H](N)CS)cc2C(=O)c2ccccc2)cc1`, halving of growth (GI50) required 8100 nM.
Consider `N[C@@H](CS)C(=O)Nc1ccc(NC(=O)Cc2ccc(Br)cc2)c(C(=O)c2ccccc2)c1`, for which the GI50 worked out at 7900 nM.

Another assay addresses T1, Farnesyltransferase (Saccharomyces cerevisiae S288c, UniProt P22007+P29703).
T1 sequence (P29703 whole entry): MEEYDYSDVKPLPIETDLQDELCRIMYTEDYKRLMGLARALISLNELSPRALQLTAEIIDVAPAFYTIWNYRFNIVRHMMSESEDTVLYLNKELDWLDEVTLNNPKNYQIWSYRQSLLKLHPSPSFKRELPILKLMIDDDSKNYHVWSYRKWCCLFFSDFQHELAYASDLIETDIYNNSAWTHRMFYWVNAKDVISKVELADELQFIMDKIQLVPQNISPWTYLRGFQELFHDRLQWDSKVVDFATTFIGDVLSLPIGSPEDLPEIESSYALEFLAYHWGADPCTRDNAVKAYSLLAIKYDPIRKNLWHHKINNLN
T1 sequence (P22007 whole entry): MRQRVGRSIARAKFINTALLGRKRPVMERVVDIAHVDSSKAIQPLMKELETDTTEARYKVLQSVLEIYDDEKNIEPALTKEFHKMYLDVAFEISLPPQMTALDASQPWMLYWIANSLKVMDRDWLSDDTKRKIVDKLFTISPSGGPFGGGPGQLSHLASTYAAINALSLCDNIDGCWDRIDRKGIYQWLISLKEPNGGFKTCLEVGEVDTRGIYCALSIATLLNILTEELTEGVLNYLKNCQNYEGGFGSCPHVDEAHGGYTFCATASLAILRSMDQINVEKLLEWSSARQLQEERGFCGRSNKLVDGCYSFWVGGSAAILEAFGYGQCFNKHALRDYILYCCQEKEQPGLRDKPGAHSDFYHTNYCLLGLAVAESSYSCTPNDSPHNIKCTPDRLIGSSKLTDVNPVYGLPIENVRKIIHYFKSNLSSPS
As to the kind of experiment: Inhibitory activity against farnesyltransferase. The format is protein-complex assay.
Settings: not given
The gist of the method: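 Yeast FTase, GST fused at the N-terminus of the β-subunit, expressed in E. coli DH5α and purified on glutathione-agarose. Buffer: 50 mM Tris/HCl pH 7.4, 5 mM MgCl2, 10 μM ZnCl2, 5 mM DTT. Substrates: 7 μM dansyl-GCVLS, 20 μM FPP. Inhibitor in 1% DMSO. IC50 from initial velocities at four or five concentrations, three independent runs, mean ± SD.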
Consider `N[C@@H](CS)C(=O)Nc1ccc(NS(=O)(=O)Cc2ccccc2)c(C(=O)c2ccccc2)c1`, for which half-maximal inhibition (IC50) required 85 nM.
As to `Cc1ccc(CC(=O)Nc2ccc(NC(=O)[C@@H](N)CS)cc2C(=O)c2ccccc2)cc1`, half-maximal inhibition (IC50) was put at 77 nM. This IC50 and that of the molecule before are within 1.5-fold of each other.
Consider `N[C@@H](CS)C(=O)Nc1ccc(NC(=O)Cc2cccc(Cl)c2Cl)c(C(=O)c2ccccc2)c1`, for which inhibition was half-maximal at 420 nM (IC50).
As to `N[C@@H](CS)C(=O)Nc1ccc(NC(=O)CCC(=O)O)c(C(=O)c2ccccc2)c1`, it took 700 nM to reach half-maximal inhibition (IC50).
As to `N[C@@H](CS)C(=O)Nc1ccc(NC(=O)Cc2ccc(Cl)cc2Cl)c(C(=O)c2ccccc2)c1`, 120 nM corresponded to half-maximal inhibition (IC50).
The molecule `CC(C(=O)Nc1ccc(NC(=O)[C@@H](N)CS)cc1C(=O)c1ccccc1)c1ccccc1` (stereo not given in full) returned a concentration for half-maximal inhibition (IC50) of 650 nM.
Turning to `N[C@@H](CS)C(=O)Nc1ccc(NC(=O)Cc2cc(Cl)cc(Cl)c2)c(C(=O)c2ccccc2)c1`, half-maximal inhibition (IC50) was put at 535 nM.
As to `N[C@@H](CS)C(=O)Nc1ccc(NC(=O)Cc2ccc(C(F)(F)F)cc2)c(C(=O)c2ccccc2)c1`, the half-maximal inhibitory concentration (IC50) was 725 nM. The IC50 values of the last two molecules are within 1.5-fold of each other.
Same read-out and setting: under `COc1ccc(CC(=O)Nc2ccc(NC(=O)[C@@H](N)CS)cc2C(=O)c2ccccc2)cc1` stands 545 nM; under `N[C@@H](CS)C(=O)Nc1ccc(NC(=O)Cc2cc(Cl)ccc2Cl)c(C(=O)c2ccccc2)c1`, 2400 nM; under `N[C@@H](CS)C(=O)Nc1ccc(NC(=O)C(c2ccccc2)c2ccccc2)c(C(=O)c2ccccc2)c1`, 36 nM.
The same measure, in the same setting: under `N[C@@H](CS)C(=O)Nc1ccc(NC(=O)C(=O)c2ccccc2)c(C(=O)c2ccccc2)c1` stands 1420 nM.
`CC(CC(=O)Nc1ccc(NC(=O)[C@@H](N)CS)cc1C(=O)c1ccccc1)CC(C)(C)C` (stereo not given in full) displayed a 50% inhibitory concentration (IC50) of 8600 nM.
On the same count and under the same terms, then `N[C@@H](CS)C(=O)Nc1ccc(NC(=O)CCCC(=O)O)c(C(=O)c2ccccc2)c1`, with 550 nM; and `N[C@@H](CS)C(=O)Nc1ccc(NC(=O)Cc2ccc3ccccc3c2)c(C(=O)c2ccccc2)c1`, with 460 nM.
`Cc1cccc(CC(=O)Nc2ccc(NC(=O)[C@@H](N)CS)cc2C(=O)c2ccccc2)c1` came in with a half-maximal inhibitory concentration (IC50) of 540 nM. The IC50 values of the last two molecules are within 1.5-fold of each other.
`COC(=O)CCCC(=O)Nc1ccc(NC(=O)[C@@H](N)CS)cc1C(=O)c1ccccc1`: the IC50 is 2400 nM.
Take `Cc1ccccc1CC(=O)Nc1ccc(NC(=O)[C@@H](N)CS)cc1C(=O)c1ccccc1`: the 50% inhibitory concentration (IC50) came to 400 nM.
The same measure, in the same setting: under `N[C@@H](CS)C(=O)Nc1ccc(NC(=O)Cc2ccc(Cl)cc2)c(C(=O)c2ccccc2)c1` stands 105 nM.
With `N[C@@H](CS)C(=O)Nc1ccc(NC(=O)Cc2ccc(Cl)c(Cl)c2)c(C(=O)c2ccccc2)c1`, the half-maximal inhibitory concentration (IC50) was determined as 480 nM.
`N[C@@H](CS)C(=O)Nc1ccc(NC(=O)Cc2ccc(Br)cc2)c(C(=O)c2ccccc2)c1` returned a concentration for half-maximal inhibition (IC50) of 76 nM.
In turn, `N[C@@H](CS)C(=O)Nc1ccc(NC(=O)CCc2ccccc2)c(C(=O)c2ccccc2)c1` displayed a half-inhibitory concentration (IC50) of 1290 nM.
As for `N[C@@H](CS)C(=O)Nc1ccc(NC(=O)Cc2ccc([N+](=O)[O-])cc2)c(C(=O)c2ccccc2)c1`, the IC50 amounted to 115 nM.
Molecule `N[C@@H](CS)C(=O)Nc1ccc(NC(=O)Cc2ccccc2)c(C(=O)c2ccccc2)c1` gave an IC50 of 650 nM.
Still for that read-out and setting: then `COC(=O)CCC(=O)Nc1ccc(NC(=O)[C@@H](N)CS)cc1C(=O)c1ccccc1`, with 1800 nM; and `N[C@@H](CS)C(=O)Nc1ccc(NC(=O)c2ccccc2)c(C(=O)c2ccccc2)c1`, with 4780 nM; and `Cc1ccc(CS(=O)(=O)Nc2ccc(NC(=O)[C@@H](N)CS)cc2C(=O)c2ccccc2)cc1`, with 100 nM.
`N[C@@H](CS)C(=O)Nc1ccc(NC(=O)c2cccc3ccccc23)c(C(=O)c2ccccc2)c1`: the IC50 came to 4600 nM.
Same read-out and setting: then `CC(=O)Nc1ccc(NC(=O)[C@@H](N)CS)cc1C(=O)c1ccccc1`, with 7600 nM; and `N[C@@H](CS)C(=O)Nc1ccc(NC(=O)Cc2cccc3ccccc23)c(C(=O)c2ccccc2)c1`, with 380 nM; and `N[C@@H](CS)C(=O)Nc1ccc(NC(=O)Cc2c(Cl)cccc2Cl)c(C(=O)c2ccccc2)c1`, with 340 nM.
